From ChEMBL document CHEMBL1212784, “Structure-microbicidal activity relationship of synthetic fragments derived from the antibacterial alpha-helix of human lactoferrin” (2010)
Values after ≈ are worked out from the molar mass of the structure shown. Positions of bridges follow the written chain, without caps; N, C: chain ends. Residues, ends and D or L forms follow the SMILES beside them.

Assays:
Enterococcus faecalis = assay: Antimicrobial activity against Enterococcus faecalis ATCC 19433 using in brain heart infusion medium(dil) after 2 hrs at 25 ug/ml; format: functional
Outline: (§1)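 Single-concentration screen: log-phase organisms (~2 × 10^5 cells/ml) incubated 2 h at 37°C in diluted BHI (1/100 of 3.4%, pH 6.7 to 6.9) with 25 μg/ml peptide (10 μg/ml for E. coli O6 and C. albicans); viable counts on blood agar; scored as ≥99% killed or not; duplicates.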

[1] = system: Staphylococcus epidermidis; assay: Antimicrobial activity against Staphylococcus epidermidis CCUG 18000A using in brain heart infusion medium(dil) after 2 hrs at 25 ug/ml; format: functional; outline: as §1
Staphylococcus aureus [2] = assay: Antimicrobial activity against Staphylococcus aureus 1800 (CCUG 1800) using in brain heart infusion medium(dil) after 2 hrs at 25 ug/ml; format: functional; outline: as §1
Klebsiella pneumoniae = assay: Antimicrobial activity against Klebsiella pneumoniae CCUG 9997 using in brain heart infusion medium(dil) after 2 hrs at 25 ug/ml; format: functional; outline: as §1
Pseudomonas aeruginosa = assay: Antimicrobial activity against Pseudomonas aeruginosa CCUG 551 using in brain heart infusion medium(dil) after 2 hrs at 25 ug/ml; format: functional; outline: as §1
Escherichia coli [3] = assay: Antimicrobial activity against Escherichia coli O14 using in brain heart infusion medium(dil) after 2 hrs at 25 ug/ml; format: functional; outline: as §1
Escherichia coli [4] = assay: Antimicrobial activity against Escherichia coli O6 using in brain heart infusion medium(dil) after 2 hrs at 10 ug/ml; format: functional; outline: as §1
Candida albicans [5] = assay: Antimicrobial activity against Candida albicans ATCC […] using in brain heart infusion medium(dil) after 2 hrs at 10 ug/ml; format: functional, ATCC 64549; outline: as §1
[6] = Antimicrobial activity against Escherichia coli O6 K5 after 2 hrs incubation in bactopeptone; format: functional; conditions: K5, 2 h
Outline: (§2)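 Microplate killing assay in 1% Bactopeptone (pH 7.0). Log-phase organisms (BHI overnight, 2 h subculture, 37°C, washed), final ~2 × 10^5 cells/ml, with twofold peptide dilutions, 37°C humid chamber 2 h (or 20 h where stated). 5 μl drops plated on blood agar overnight; MMC99 = lowest concentration giving ≥99% inoculum reduction; duplicates.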

[7] = Antimicrobial activity against Escherichia coli O6 K5 after 20 hrs incubation in bactopeptone; format: functional; conditions: K5, 20 h; outline: as §2
Staphylococcus aureus [8] = assay: Antimicrobial activity against Staphylococcus aureus 1800 (CCUG 1800) after 20 hrs incubation in bactopeptone; format: functional; outline: as §2
Staphylococcus aureus [9] = assay: Antimicrobial activity against Staphylococcus aureus 1800 (CCUG 1800) after 2 hrs incubation in bactopeptone; format: functional; outline: as §2
Candida albicans [10] = assay: Antimicrobial activity against Candida albicans ATCC […] after 2 hrs incubation in bactopeptone; format: functional; conditions: ATCC 64549, 2 h; outline: as §2
Candida albicans [11] = assay: Antimicrobial activity against Candida albicans ATCC […] after 20 hrs incubation in bactopeptone; format: functional; conditions: ATCC 64549, 20 h; outline: as §2
[12] = Antimicrobial activity against Escherichia coli O6 K5 incubation in bactopeptone; format: functional; outline: as §2
Candida albicans [13] = assay: Antimicrobial activity against Candida albicans ATCC […] incubation in bactopeptone; format: functional; conditions: ATCC 64549; outline: as §2
Staphylococcus aureus [14] = assay: Antimicrobial activity against Staphylococcus aureus 1800 (CCUG 1800) incubation in bactopeptone; format: functional; outline: as §2
Staphylococcus aureus [15] = assay: Antimicrobial activity against Staphylococcus aureus 1800 (CCUG 1800) at 65.4 uM within 10 mins; format: functional; conditions: in the assay text read “62.7 uM” for “65.4 uM”
Outline: (§3)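 Killing kinetics in Bactopeptone with 62.7 μM or 65.4 μM peptide against ~2 × 10^5 cells/ml; samples taken immediately after mixing and at 5, 10, 30, 60 and 120 min, serially diluted and plated for viable counts; percent of inoculum killed; duplicates.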

Candida albicans [16] = assay: Antimicrobial activity against Candida albicans ATCC […] at 62.7 uM within 5 mins; format: functional, ATCC 64549; outline: as §3
Staphylococcus aureus [17] = assay: Antimicrobial activity against Staphylococcus aureus 1800 (CCUG 1800) at 62.7 uM within 30 mins; format: functional; conditions: in the assay text read “65.4 uM” for “62.7 uM”; outline: as §3
Candida albicans [18] = assay: Antimicrobial activity against Candida albicans ATCC […] at 65.4 uM within 5 mins; format: functional, ATCC 64549; outline: as §3

MIC99 [6]	MIC99 [7]	MIC99 (Staphylococcus aureus [8])	MIC99 (Staphylococcus aureus [9])	MIC99 (Candida albicans [10])	MIC99 (Candida albicans [11])	MIC99 [12]	MIC99 (Candida albicans [13])	MIC99 (Staphylococcus aureus [14])	Molecule	Activity (Enterococcus faecalis)	Activity [1]	Activity (Staphylococcus aureus [2])	Activity (Klebsiella pneumoniae)	Activity (Pseudomonas aeruginosa)	Activity (Escherichia coli [3])	Activity (Escherichia coli [4])	Activity (Candida albicans [5])	other results
100 µg/mL	50 µg/mL	> 100 µg/mL	> 100 µg/mL	> 200 µg/mL	100 µg/mL	100 µg/mL	50 µg/mL	> 100 µg/mL	H-CFQWQRNMRKVR-OH	>=99%	>=99%	>=99%	<99%	>=99%	>=99%	>=99%	>=99%	
						25 µg/mL	25 µg/mL	50 µg/mL	H-CFAWQRAMRKVR-OH									Activity (Staphylococcus aureus [15]): 90%; Activity (Candida albicans [16]): 99%
50 µg/mL	25 µg/mL	100 µg/mL	50 µg/mL	> 200 µg/mL	50 µg/mL				H-TKCFQWQRNMRKVR-OH	>=99%	>=99%	>=99%	>=99%	>=99%	>=99%	>=99%	>=99%	
25 µg/mL	12 µg/mL	50 µg/mL	25 µg/mL	200 µg/mL	50 µg/mL				H-KCFQWQRNMRKVR-OH	>=99%	>=99%	>=99%	>=99%	>=99%	>=99%	>=99%	>=99%	
									H-PEATKCFQWQRNMRKVR-OH	>=99%	>=99%	>=99%	<99%	<99%	<99%	<99%	<99%	
									H-QPEATKCFQWQRNMRKVR-OH	>=99%	<99%	>=99%	<99%	<99%	<99%	<99%	<99%	
						50 µg/mL (≈ 16.3 µM)	200 µg/mL (≈ 65.4 µM)	50 µg/mL (≈ 16.3 µM)	CC[C@H](C)[C@H](NC(=O)[C@@H]1CSSC[C@H](NC(=O)[C@H](CCCCN)NC(=O)[C@@H](NC(=O)[C@H](C)NC(=O)[C@H](CCC(=O)O)NC(C)=O)[C@@H](C)O)C(=O)N[C@@H](Cc2ccccc2)C(=O)N[C@@H](CCC(N)=O)C(=O)N[C@@H](Cc2c[nH]c3ccccc23)C(=O)N[C@@H](CCC(N)=O)C(=O)N[C@@H](CCCNC(=N)N)C(=O)N[C@@H](CC(N)=O)C(=O)N[C@@H](CCSC)C(=O)N[C@@H](CCCNC(=N)N)C(=O)N[C@@H](CCCCN)C(=O)N[C@@H](C(C)C)C(=O)N[C@@H](CCCNC(=N)N)C(=O)NCC(=O)N2CCC[C@H]2C(=O)N2CCC[C@H]2C(=O)N[C@@H](C(C)C)C(=O)N[C@@H](CO)C(=O)N1)C(=O)N[C@@H](CCCCN)C(=O)N[C@@H](CCCNC(=N)N)C(N)=O (Ac-EATKCFQWQRNMRKVRGPPVSCIKR-NH2; disulfide 5-22)									Activity (Staphylococcus aureus [17]): 80%; Activity (Candida albicans [18]): >90%
